Measured values from ChEMBL document CHEMBL1122668, “Synthesis, conformational analysis, and antiarrhythmic properties of 7-benzyl-3-thia-7-azabicyclo[3.3.1]nonan-9-one, 7-benzyl-3-thia-7-azabicyclo[3.3.1]nonane hydroperchlorate, and 7-benzyl-9-phenyl-3-thia-7-azabicyclo[3.3.1]nonan-9-ol hydroperchlorate and derivatives: single-crystal X-ray …” (1984).
The source made the active and inactive calls. No cut-off for these calls is given here.

Legend:
Canis familiaris [1] = organism: Canis familiaris; assay: Effect of compound on rate of induced ventricular tachycardia (VT) in dog; assay type: functional, Canis lupus familiaris, Cardiac ventricle
In short: (§1)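 Dogs with 24-h myocardial infarction under iv sodium pentobarbital (30 mg/kg), six per agent. Drug given as an iv bolus in 50% ethanol at 3 and 6 mg/kg; the reference agent was given iv at 2, 4 and 6 mg/kg. Sustained VT was induced by three paced ventricular beats at 240–390/min, with pacing retried up to 420/min after dosing. Read-outs were VT rate, abolition count and continuous mean arterial pressure.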

Canis familiaris [2] = organism: Canis familiaris; assay: Compound was tested for mean blood pressure on induced Ventricular Tachycardia (VT); assay type: functional, Canis lupus familiaris; in short: as §1
Canis familiaris [3] = organism: Canis familiaris; assay: Increase in mean blood pressure on Ventricular Tachycardia (VT); (SL-Slight); assay type: functional, Canis lupus familiaris
In short: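 Pentobarbital-anesthetized dogs with infarction, given the drug intravenously. Mean arterial blood pressure was monitored continuously during ventricular tachycardia induced by three paced ventricular beats.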

Canis familiaris [4] = organism: Canis familiaris; assay: Effect of compound on myocardial conduction normal (A-V, I-V); No change.; assay type: functional, organism-based; conditions: Canis lupus familiaris; Myocardium
Canis familiaris [5] = organism: Canis familiaris; assay: Compound was evaluated for abolition of ventricular tachycardia (Number/total); + = slight degree; assay type: functional, organism-based; conditions: Canis lupus familiaris; Cardiac ventricle
Canis familiaris [6] = organism: Canis familiaris; assay: Effect of compound on myocardial conduction abnormal; No change.; assay type: functional, organism-based; conditions: Canis lupus familiaris; Myocardium
Canis familiaris [7] = organism: Canis familiaris; assay: Effect of compound on myocardial conduction abnormal; ++ = moderate decrease; assay type: functional, organism-based; conditions: Canis lupus familiaris; Myocardium
Canis familiaris [8] = organism: Canis familiaris; assay: Effect of compound on myocardial conduction abnormal; +++ = marked decrease; assay type: functional, organism-based; conditions: Canis lupus familiaris; Myocardium
In short: (§2)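 Pentobarbital-anesthetized dogs (30 mg/kg iv) with 24-h myocardial infarction, heart exposed by left thoracotomy. Recordings: lead II ECG, His bundle electrogram, and endocardial and epicardial electrodes over the infarct (abnormal tissue) plus a noninfarcted posterior epicardial reference (normal tissue). Atrial pacing from 180/min up to second-degree A-V block, before and after iv drug. Read-outs: intra-atrial, A-V nodal, His-Purkinje and ventricular conduction.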

Canis familiaris [9] = organism: Canis familiaris; assay: Compound was evaluated for abolition of ventricular tachycardia (Number/total);+ = slight degree; assay type: functional, organism-based; conditions: Canis lupus familiaris; Cardiac ventricle
In short: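 Dogs with 24-h myocardial infarction, anesthetized with 30 mg/kg iv sodium pentobarbital and given a left thoracotomy. Sustained ventricular tachycardia induced by three paced ventricular beats at 240–390/min. Compound given iv as a bolus in 50% ethanol. Pacing induction attempts repeated after dosing, up to 420/min. Abolition scored as number of dogs/total, with mean arterial pressure monitored.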

Canis familiaris [10] = organism: Canis familiaris; assay: Effect of compound on myocardial conduction normal (A-V, I-V); […]; assay type: functional, organism-based; conditions: Canis lupus familiaris; Myocardium; in short: as §2
[11] = Compound was evaluated for abolition of ventricular tachycardia (Number/total); 0/6.; assay type: functional, tissue-based; conditions: Cardiac ventricle

## [O-][Cl+3]([O-])([O-])O.c1ccc(CN2CC3CSCC(C3)C2)cc1
Canis familiaris [1]
  Rate: 250
Canis familiaris [2]
  Mean blood pressure: 112 mmHg

## O=C1C2CSCC1CN(Cc1ccccc1)C2.[O-][Cl+3]([O-])([O-])O
Canis familiaris [3]
  Mean blood pressure: 15%

## O=C1C2CSCC1CN(Cc1ccccc1)C2 [listing 1 of 2 here]
Canis familiaris [4]
  Change in myocardial conduction: inactive
Canis familiaris [5]
  Abolition: slight degree
Canis familiaris [6]
  Change in myocardial conduction: inactive
Canis familiaris [7]
  Effect: moderate decrease

## OC1(c2ccccc2)C2CSCC1CN(Cc1ccccc1)C2.[O-][Cl+3]([O-])([O-])O (stereo not given)
Canis familiaris [8]
  Effect: marked decrease
Canis familiaris [9]
  Abolition: slight degree
Canis familiaris [10]
  Effect: marked decrease
Canis familiaris [3]
  Mean blood pressure: < 10%

## O=C1C2CSCC1CN(Cc1ccccc1)C2 [listing 2 of 2 here]
Canis familiaris [3]
  Mean blood pressure: < 10%

## CCN(CC)CC(=O)Nc1c(C)cccc1C [LIDOCAINE]
Canis familiaris [1]
  Rate: 315
Canis familiaris [2]
  Mean blood pressure: 95 mmHg
[11]
  Ratio: inactive
